Measurements published in ChEMBL document CHEMBL1629534, “Acetic acid derivatives of 3,4-dihydro-2H-1,2,4-benzothiadiazine 1,1-dioxide as a novel class of potent aldose reductase inhibitors” (J Med Chem, 2010).

What was measured:
[1] = target: Aldo-keto reductase family 1 member A1 (Rattus norvegicus, UniProt P51635); test: Inhibition of Wistar rat kidney ALR1 by spectrophotometry
In short: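 ALR1 enzyme extract in 0.1 M sodium phosphate pH 7.2 with NADPH (0.25 mL of 0.12 mM) and compound diluted from DMSO, preincubated 10 min at 37 °C. Started with sodium D-glucuronate (0.25 mL of 20 mM, 1 mL total). Fall in A340 followed for 4 min, corrected for substrate-free rate. Screened at 10^-4 M. IC50 from at least four concentrations, 10^-4 to 10^-8 M, in triplicate.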

[2] = target: Aldo-keto reductase family 1 member B1 (Rattus norvegicus, UniProt P07943); test: Inhibition of Wistar rat lenses ALR2 by spectrophotometry; assay type: tissue-based, Lens of camera-type eye
In short: (§1)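 ALR2 enzyme extract in 0.1 M sodium phosphate pH 6.2 with NADPH (0.25 mL of 0.10 mM) and compound diluted from DMSO, preincubated 10 min at 32 °C. Started with D,L-glyceraldehyde (0.25 mL of 10 mM, 1 mL total). Fall in A340 followed for 4 min, corrected for substrate-free rate. Screened at 10^-4 M. IC50 from at least four concentrations giving 20-80% inhibition, in triplicate, with 95% CL.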

[3] = test system: Aldehyde reductase, AKR1A1 (Rattus norvegicus); test: Inhibition of Wistar rat kidney ALR1 at 0.1 mM by spectrophotometry
Rattus norvegicus [4] = test: Inhibition of ALR2 in 5-day STZ-induced diabetic Wistar rat model assessed as normalization of elevated sorbitol levels in sciatic nerves at 100 mg/kg/day, po for 5 days; assay type: functional, Sciatic nerve; set-up: scale not given: the % may be the effect or the level left
In short: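 STZ-diabetic male Wistar rats (ip 55 mg/kg) got compound po in 0.5% CMC-Na for 5 days. Sciatic nerve taken 6 h after last dose, boiled, homogenized in 6% perchloric acid and neutralized. Sorbitol read enzymatically with sorbitol dehydrogenase/NAD+ at pH 9.4, 60 min 37 °C, fluorescence ex 365/em 430 nm. Inhibition = (S-T)/(S-N)×100 against diabetic and nondiabetic controls.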

Rattus norvegicus [5] = test: Inhibition of ALR2 in 5-day STZ-induced diabetic Wistar rat model assessed as blood glucose levels at 100 mg/kg/day, po for 5 days (reference value: 22.2 +/- 2.62 mmol/L); assay type: functional
[6] = target: Aldo-keto reductase family 1 member B1 (Rattus norvegicus) (UniProt P07943); test: Inhibition of Wistar rat lenses ALR2 at 0.1 mM by spectrophotometry; assay type: tissue-based; conditions: Lens of camera-type eye; in short: as §1

Chain of Aldo-keto reductase family 1 member A1 (P51635 whole entry, looked up): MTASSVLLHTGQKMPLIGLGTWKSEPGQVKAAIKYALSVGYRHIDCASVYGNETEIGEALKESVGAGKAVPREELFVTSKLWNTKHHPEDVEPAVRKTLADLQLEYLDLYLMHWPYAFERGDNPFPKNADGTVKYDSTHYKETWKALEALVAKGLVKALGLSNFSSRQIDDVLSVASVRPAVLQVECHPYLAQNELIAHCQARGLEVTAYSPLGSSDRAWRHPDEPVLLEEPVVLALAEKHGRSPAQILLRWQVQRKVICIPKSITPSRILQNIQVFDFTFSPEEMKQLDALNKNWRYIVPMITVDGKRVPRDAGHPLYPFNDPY

SMILES | IC50 [1] | IC50 [2] | inhibition [3] | Activity (Rattus norvegicus [4]) | Activity (Rattus norvegicus [5]) | inhibition [6]
O=C(O)CN1CN(Cc2cccc([N+](=O)[O-])c2)S(=O)(=O)c2cc(Br)ccc21 | 103000 nM | 116 nM | – | – | – | –
O=C(O)CN1CN(Cc2ccc(C(F)(F)F)cc2)S(=O)(=O)c2cc(Cl)ccc21 | – | 595 nM | 45% | – | – | –
O=C(O)CN1CN(Cc2ccc(Br)cc2F)S(=O)(=O)c2ccccc21 | 70300 nM | 125 nM | – | – | – | –
O=C(O)CN1CN(Cc2ccc(C(F)(F)F)cc2)S(=O)(=O)c2ccccc21 | – | 975 nM | 42% | – | – | –
O=C(O)CN1CN(Cc2cc(F)c(F)cc2F)S(=O)(=O)c2cc(Cl)ccc21 | 50600 nM | 32 nM | – | 61.5% | 17.9 mmol/L | –
O=C(O)CN1CN(Cc2ccc(Br)cc2F)S(=O)(=O)c2cc(Cl)ccc21 | 58900 nM | 41 nM | – | 60.7% | 18.2 mmol/L | –
O=C(O)CN1CN(Cc2cccc([N+](=O)[O-])c2)S(=O)(=O)c2cc(Cl)ccc21 | 82500 nM | 94 nM | – | 45% | 19.7 mmol/L | –
O=C(O)CN1CN(Cc2cc(F)c(F)cc2F)S(=O)(=O)c2ccccc21 | – | 111 nM | – | – | – | –
O=C(O)CN1CN(Cc2ccc(C(F)(F)F)cc2)c2ccccc2S1(=O)=O | – | – | – | – | – | 41.3%
O=C(O)CN1CN(Cc2ccc(Br)cc2F)S(=O)(=O)c2cc(F)ccc21 | 122000 nM | 90 nM | – | 47.3% | 17.9 mmol/L | –
O=C(O)CN1CN(Cc2cccc([N+](=O)[O-])c2)S(=O)(=O)c2cc(F)ccc21 | 61900 nM | 108 nM | – | 43.6% | 19.8 mmol/L | –
O=C(O)CN1CN(Cc2ccc(Br)cc2F)S(=O)(=O)c2cc(Br)ccc21 | 69400 nM | 71 nM | – | 42.4% | 18.4 mmol/L | –
O=C(O)CN1CN(Cc2ccc(C(F)(F)F)cc2)S(=O)(=O)c2cc(F)ccc21 | – | 931 nM | 40% | – | – | –
NC(=O)[C@@H]1C[C@]2(NC(=O)NC2=O)c2cc(F)ccc2O1 [FIDARESTAT] | – | 29 nM | – | 100% | 18.5 mmol/L | –
O=C(O)CN1CN(Cc2ccc(C(F)(F)F)cc2)S(=O)(=O)c2cc(Br)ccc21 | 110000 nM | 674 nM | – | – | – | –
O=C(O)CN1CN(Cc2cccc([N+](=O)[O-])c2)S(=O)(=O)c2ccccc21 | 55800 nM | 219 nM | – | – | – | –
O=C(O)CN1CN(Cc2ccc(Br)cc2F)c2ccccc2S1(=O)=O | – | 58400 nM | – | – | – | –
O=C(O)CN1CN(Cc2cccc([N+](=O)[O-])c2)c2ccccc2S1(=O)=O | – | 74500 nM | – | – | – | –
O=C(O)CN1CN(Cc2cc(F)c(F)cc2F)S(=O)(=O)c2cc(F)ccc21 | 80900 nM | 66 nM | – | 68.2% | 18.4 mmol/L | –
O=C(O)CN1CN(Cc2cc(F)c(F)cc2F)c2ccccc2S1(=O)=O | – | 14000 nM | – | – | – | –
O=C(O)CN1CN(Cc2cc(F)c(F)cc2F)S(=O)(=O)c2cc(Br)ccc21 | 54100 nM | 52 nM | – | 51.2% | 20.1 mmol/L | –
O=C(O)CN1CN(Cc2ccccc2)S(=O)(=O)c2ccccc21 | – | 101000 nM | – | – | – | –
